Here are results for two compounds from ChEMBL document CHEMBL1153852, “Steroidal lactones as inhibitors of 17beta-hydroxysteroid dehydrogenase type 5: chemical synthesis, enzyme inhibitory activity, and assessment of estrogenic and androgenic activities” (Eur J Med Chem, 2009).

Activity calls are given as the source filed them. The rule behind the calls is not given here.

Assay [1] addresses T1, Aldo-keto reductase family 1 member C3 (Homo sapiens) (UniProt P42330).
T1 sequence (whole entry): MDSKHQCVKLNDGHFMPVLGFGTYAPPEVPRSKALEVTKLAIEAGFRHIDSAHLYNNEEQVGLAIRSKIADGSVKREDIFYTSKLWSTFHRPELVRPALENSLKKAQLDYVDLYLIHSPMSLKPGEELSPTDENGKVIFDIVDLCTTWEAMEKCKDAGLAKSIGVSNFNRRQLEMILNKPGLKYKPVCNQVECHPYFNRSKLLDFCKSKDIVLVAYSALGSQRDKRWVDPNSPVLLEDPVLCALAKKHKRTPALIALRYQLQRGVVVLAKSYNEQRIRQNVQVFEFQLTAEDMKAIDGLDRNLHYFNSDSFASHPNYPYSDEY
As to the kind of experiment: Inhibition of human 17beta-HSD5 expressed in HEK293 cells assessed as enzyme-mediated transformation of [14C]-4-androstene-3,17-dione in to [14C]-testosterone at 3 uM after 18 hrs. It is filed as cell-based. A digest of the protocol: (§1)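 Intact HEK-293 cells stably over-expressing human 17β-HSD5, in freshly changed culture medium. [14C]-4-androstene-3,17-dione is added at 100 nM with inhibitor from an ethanolic solution; controls get ethanol only. After 18 h the conversion to [14C]-T is measured.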

The species named for assay [2] is Mus musculus. As to the kind of experiment: Androgenic activity in mouse SC115 cells expressing androgen receptor assessed as DHT-induced cell proliferation at 0.1 uM after 10 days relative to DHT. The class given is functional, cell-based. A digest of the protocol:
(§2)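 SC115 Shionogi clone selected for DHT sensitivity, in MEM with 2% dextran-charcoal-treated FCS, seeded at 20,000 cells/well. After 24 h the medium is renewed and lactones added at 0.1 and 1, without DHT. Final ethanol is 0.01%. Cells are grown 10 days at 37 °C in 5% CO2, with medium changed every 3–4 days. DNA is measured by DABA fluorescence; DHT-stimulated growth is set to 100%.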

The test system of assay [3] is ZR-75-1. As to the kind of experiment: Antiestrogenic activity in human ZR-75-1 cells expressing estrogen receptor assessed as inhibition of estrogen-induced cell proliferation at 0.03 uM after 9 days relative to estrogen. It is filed as functional, cell-based. A digest of the protocol:
(§3)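 ZR-75-1 cells are resuspended in phenol red-free RPMI 1640 with 5% dextran-charcoal-treated FBS and seeded at 10,000 cells/well. After 3 days of adhesion, lactones from ethanol stocks are added alone or with E2 (0.1 nM). Cells grow 9 days at 37 °C in 5% CO2, with medium changed every 2–3 days. DNA is measured by DABA fluorescence; E2-induced growth is set to 100%.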

For assay [4], the system named is ZR-75-1. Description: Antiestrogenic activity in human ZR-75-1 cells expressing estrogen receptor assessed as inhibition of estrogen-induced cell proliferation at 1 uM after 9 days relative to estrogen. It is filed as functional, cell-based. A digest of the protocol: as §3
Assay [5] concerns ZR-75-1. As to the kind of experiment: Estrogenic activity in human ZR-75-1 cells expressing estrogen receptor assessed as estrogen-induced cell proliferation at 1 uM after 9 days relative to estrogen. It is filed as functional. A digest of the protocol: as §3
Assay [6] has as its target T1, Aldo-keto reductase family 1 member C3 (Homo sapiens). As to the kind of experiment: Inhibition of human 17beta-HSD5 expressed in HEK293 cells assessed as enzyme-mediated transformation of [14C]-4-androstene-3,17-dione in to [14C]-testosterone at 0.3 uM after 18 hrs. It is filed as cell-based. A digest of the protocol: as §1
The target of assay [7] is T2, Aldo-keto reductase family 1 member C3 (Homo sapiens, UniProt P42330).
T2 sequence (P42330 whole entry): T1 sequence (whole entry)
Description: Inhibition of human 17beta-HSD5 expressed in HEK293 cells assessed as enzyme-mediated transformation of [14C]-4-androstene-3,17-dione in to [14C]-testosterone after 18 hrs. The class given is cell-based. Summed up: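 Intact HEK-293 cells stably over-expressing human 17β-HSD5, in fresh culture medium. [14C]-4-androstene-3,17-dione 0.1 μM with inhibitor added in ethanol (ethanol alone as control), 18 h.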

Assay [8] is filed under the species Mus musculus. Description: Androgenic activity in mouse SC115 cells expressing androgen receptor assessed as DHT-induced cell proliferation at 1 uM after 10 days relative to DHT. It is filed as functional, cell-based. A digest of the protocol:
as §2

Assay [9] has as its target T3, 17-beta-hydroxysteroid dehydrogenase type 2 (Homo sapiens) (UniProt P37059).
T3 sequence (whole entry): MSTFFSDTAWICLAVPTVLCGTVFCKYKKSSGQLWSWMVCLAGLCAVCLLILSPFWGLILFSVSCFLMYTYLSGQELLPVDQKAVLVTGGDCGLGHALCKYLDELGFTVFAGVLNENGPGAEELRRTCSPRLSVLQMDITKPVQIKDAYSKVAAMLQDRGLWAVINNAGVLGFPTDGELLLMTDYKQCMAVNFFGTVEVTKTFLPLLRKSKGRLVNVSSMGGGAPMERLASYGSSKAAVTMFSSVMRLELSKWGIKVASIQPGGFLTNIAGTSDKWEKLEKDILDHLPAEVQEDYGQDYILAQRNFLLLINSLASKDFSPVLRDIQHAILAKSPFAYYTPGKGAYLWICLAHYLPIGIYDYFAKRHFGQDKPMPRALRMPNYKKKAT
As to the kind of experiment: Inhibition of human 17beta-HSD2 expressed in HEK293 cells assessed as enzyme-mediated transformation of [14C]-testosterone in to [14C]-4-androstene-3,17-dione at 0.1 uM. It is filed as cell-based.

For assay [10], the target named is T4, Glucocorticoid receptor (Rattus norvegicus) (UniProt P06536).
T4 sequence (whole entry): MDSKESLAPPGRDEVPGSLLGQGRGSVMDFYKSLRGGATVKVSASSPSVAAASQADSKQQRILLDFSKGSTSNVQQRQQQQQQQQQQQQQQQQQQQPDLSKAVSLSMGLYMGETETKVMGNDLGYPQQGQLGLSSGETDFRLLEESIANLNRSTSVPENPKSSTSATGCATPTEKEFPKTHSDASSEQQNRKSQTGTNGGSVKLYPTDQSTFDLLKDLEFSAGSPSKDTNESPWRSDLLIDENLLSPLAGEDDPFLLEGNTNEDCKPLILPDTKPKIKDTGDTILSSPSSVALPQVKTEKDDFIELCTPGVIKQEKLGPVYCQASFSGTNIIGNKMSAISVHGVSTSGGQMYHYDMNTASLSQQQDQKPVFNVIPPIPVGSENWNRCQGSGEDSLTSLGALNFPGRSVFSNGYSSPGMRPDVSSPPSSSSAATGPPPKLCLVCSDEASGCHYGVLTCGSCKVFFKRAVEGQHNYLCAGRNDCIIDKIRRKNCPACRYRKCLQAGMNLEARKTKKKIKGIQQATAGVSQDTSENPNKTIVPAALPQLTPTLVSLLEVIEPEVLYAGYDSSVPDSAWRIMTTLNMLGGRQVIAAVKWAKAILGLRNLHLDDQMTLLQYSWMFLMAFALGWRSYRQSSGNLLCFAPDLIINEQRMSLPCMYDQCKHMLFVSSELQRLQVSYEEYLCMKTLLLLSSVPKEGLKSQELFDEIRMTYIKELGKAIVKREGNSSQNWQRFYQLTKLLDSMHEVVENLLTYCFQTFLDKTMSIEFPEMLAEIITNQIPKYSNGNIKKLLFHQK
As to the kind of experiment: Binding affinity to rat liver glucocorticoid receptor at 10 uM. A digest of the protocol: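 Rat liver glucocorticoid receptor competitive binding, reported as % binding. Bound and free steroid are separated by dextran-coated charcoal adsorption instead of protamine sulfate precipitation.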

In general, inhibition refers to the change of the read-out against control, counted positive when it falls. The IC50 is the concentration that gives 50% inhibition. On to `CC1(C)CC[C@@]2(CC[C@H]3[C@@H]4CCc5ccccc5[C@H]4CC[C@@]32C)OC1=O`, for which the inhibition worked out at 95% in [1] and 94% in [6]. The outcome in the assay listed under Mus musculus [2], in the assay on ZR-75-1 [3], with ZR-75-1 [4] and in the assay listed under Mus musculus [8] was inactive. Further, the Activity in the assay on ZR-75-1 [5] came out at 50%. In addition, the IC50 in assay [7] amounted to 2.9 nM.
`CC1(C)CC[C@@]2(CC[C@H]3[C@@H]4CCc5cc(O)ccc5[C@H]4CC[C@@]32C)OC1=O`: the inhibition in assay [1] amounted to 94%; in assay [6], 86%. Besides, the outcome (in assay [9]; in the assay filed under Mus musculus [2]; with ZR-75-1 [3]; in the assay listed under Mus musculus [8]) was inactive. The Activity was 24% in assay [10] and 30% in the assay on ZR-75-1 [5]. The outcome with ZR-75-1 [4] was Active. Moreover, in [7], the IC50 amounted to 28 nM.
